Measurements published in ChEMBL document CHEMBL3132832, “Design of Potential Bisubstrate Inhibitors against Mycobacterium tuberculosis (Mtb) 1-Deoxy-D-Xylulose 5-Phosphate Reductoisomerase (Dxr)-Evidence of a Novel Binding Mode” (Medchemcomm, 2013).
≈ marks a conversion by molar mass, not a printed value. Calls of active or inactive are those of the source. No cut-off for these calls is given here.

Assays:
[1] = Inhibition of His-tagged Mycobacterium tuberculosis DXR expressed in Escherichia coli BL21(DE3) using DXP as substrate assessed as oxidation of NADPH preincubated for 10 mins followed by NADPH and substrate addition by spectrophotometric analysis
How it was run: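 Activity was read spectrophotometrically at 37 °C as NADPH oxidation. Enzyme was preincubated with inhibitor for 10 min at 37 °C before substrate. Run in duplicate. IC50 came from nonlinear regression of dose-response plots.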

[2] = test system: Mycobacterium tuberculosis; test: Antitubercular activity against Mycobacterium tuberculosis H37Rv ATCC 27294 after 2 weeks; type: functional; settings: H37Rv ATCC 27294, 336 h
How it was run: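 Mtb H37Rv was grown to OD 0.5 in 7H9 with 0.05% Tween-80, 0.2% glycerol and ADC, then diluted 1:1000. Inhibitors from 50 mg/mL DMSO stocks were serially 2-fold diluted (eight dilutions). Three independent measurements.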

[3] = test system: Mycobacterium tuberculosis; test: Noncompetitive inhibition of His-tagged Mycobacterium tuberculosis DXR expressed in Escherichia coli BL21(DE3) using DXP as substrate at 5 to 50 uM by Lineweaver-Burk plot analysis in presence of 0.01 to 0.05 uM NADPH
[4] = test system: Mycobacterium tuberculosis; test: Competitive inhibition of His-tagged Mycobacterium tuberculosis DXR expressed in Escherichia coli BL21(DE3) using DXP as substrate at 5 to 50 uM by Lineweaver-Burk plot analysis in presence of NADPH
How it was run: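 For mode of inhibition versus DXP, purified His-tagged Mtb Dxr was run at 37 °C with NADPH fixed at 150 µM or 30 µM depending on inhibitor. Enzyme and inhibitor were preincubated 10 min at 37 °C before substrate. NADPH oxidation was followed spectrophotometrically. Duplicates were analysed by Lineweaver-Burk plots.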

[5] = test system: Mycobacterium tuberculosis; test: Inhibition of His-tagged Mycobacterium tuberculosis DXR expressed in Escherichia coli BL21(DE3) using DXP as substrate assessed as residual activity at 100 uM preincubated for 10 mins followed by NADPH and substrate addition by spectrophotometric analysis relative to control
How it was run: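 IMAC-purified His-tagged Mtb Dxr was tested with inhibitor at 100 μM, preincubated 10 min at 37 °C before substrate. NADPH oxidation was followed spectrophotometrically at 37 °C. Inhibition is relative. Duplicate assays.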

[6] = test system: Mycobacterium tuberculosis; test: Uncompetitive inhibition of His-tagged Mycobacterium tuberculosis DXR expressed in Escherichia coli BL21(DE3) using DXP as substrate at 5 to 50 uM by Lineweaver-Burk plot analysis in presence of 0.01 to 0.05 uM NADPH

Structure (SMILES)	IC50 [1] [µM]	MIC99 [2] [µg/mL]	Activity [5] [%]	also measured
CC(=O)N(CCCP(=O)(O)O)OCc1ccc(C(C)C)cc1	48.4	–	–	–
O=C(CCCc1ccccc1)N(O)CCCP(=O)([O-])O.[Na+]	17.8	> 200	–	inhibition [3]: Active; inhibition [4]: Active
O=C(Cc1ccccc1)N(O)CCCP(=O)(O)O	26.9	–	–	–
O=C(C1CCCCC1)N(O)CCCP(=O)(O)O	–	–	80	–
CC(=O)N(CCCP(=O)(O)O)OCC1CCCCC1	–	–	83.5	–
CC(=O)N(CCCP(=O)(O)O)OCCCc1ccccc1	–	–	77.5	–
CC(=O)N(CCCP(=O)(O)O)OCCc1ccccc1	–	–	81.5	–
CC(=O)N(O)CCCP(=O)([O-])O.[Na+]	2.39	> 500	–	inhibition [6]: Active; inhibition [4]: Active
O=CN(O)CCCP(=O)(O)O [FOSMIDOMYCIN]	–	> 500	–	–
CCOP(=O)(CCCN(O)C=O)OCC	–	250 (≈ 1050 µM)	–	–
CCOP(=O)(CCCN(O)C(=O)CCCc1ccccc1)OCC	–	200 (≈ 560 µM)	–	–
